Measurements taken from ChEMBL document CHEMBL4765324, “Synthesis and biological evaluation of novel quinoline-piperidine scaffolds as antiplasmodium agents” (Eur J Med Chem, 2020).

System: not listed separately
Assay: Selectivity index, ratio of IC50 for CHO cells to IC50 for antiplasmodial activity against chloroquine-sensitive Plasmodium falciparum NF54
Assay type: toxicity
Details: hamster, CHO cells (cytotoxicity) versus Plasmodium falciparum NF54; read-out: Ratio IC50
Method in brief: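 CHO cytotoxicity measured by MTT colorimetric assay, using the antiplasmodial stock solutions. Six 10-fold dilutions in complete medium, 100 to 0.001 μg/ml, with emetine as reference. Triplicate on one occasion. IC50 from non-linear dose-response fit. NF54 IC50 came from the parasite lactate dehydrogenase assay. SI = IC50 CHO/IC50 NF54.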

Compound	selectivity ratio
C=CCN1C[C@@H](OCc2ccccc2)[C@@H](CNc2ccnc3cc(Cl)ccc23)C(C)(C)C1 (relative stereo)	10100

System: Plasmodium falciparum
Assay: Resistance index, ratio of IC50 for antiplasmodial activity against chloroquine-resistant Plasmodium falciparum K1 to IC50 for antiplasmodial activity against chloroquine-sensitive Plasmodium falciparum NF54
Assay type: functional
Details: not given
Method in brief: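 Asexual blood-stage P. falciparum K1 and NF54 kept in continuous culture (modified Trager–Jensen). Growth read by parasite lactate dehydrogenase assay (modified Makler). Ten 2-fold dilutions in complete medium, from 10 μg/ml to 20 ng/ml (or 1 μg/ml to 2 ng/ml). Chloroquine as reference. Triplicate on one occasion. IC50s from non-linear dose-response fit. RI = IC50 K1/IC50 NF54.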

Compound	Ratio IC50
Oc1cccc2ccc(CNCC3CC4(c5ccccc5)CCN3C4)nc12 (mixture of isomers)	6.4
Clc1ccc2c(NCC3CC4(c5ccccc5)CCN3C4)ccnc2c1 (mixture of isomers)	1.6
C=CCN1C[C@@H](OCc2ccccc2)[C@@H](CNCc2cc3ccccc3nc2Cl)C(C)(C)C1 (relative stereo)	1.5
C=CCN1C[C@@H](OCc2ccccc2)[C@@H](CNCc2ccnc3ccccc23)C(C)(C)C1 (relative stereo)	1.5
C=CCN1CCC(CNc2ccnc3cc(Cl)ccc23)C(C)(C)C1 (stereo not given)	1.7
c1ccc(C23CCN(C2)C(CNc2ccnc4ccccc24)C3)cc1 (mixture of isomers)	1.5
C=CCN1CCC(CNc2ccnc3ccccc23)C(C)(C)C1 (stereo not given)	0.3
C=CCN1C[C@@H](OCc2ccccc2)[C@@H](CNCc2ccc3ccccc3n2)C(C)(C)C1 (relative stereo)	1.8
C=CCN1C[C@@H](OCc2ccccc2)[C@@H](CNc2ccnc3cc(Cl)ccc23)C(C)(C)C1 (relative stereo)	2.2
